Reference: ChEMBL document CHEMBL2346536, “Biscatecholate-monohydroxamate mixed ligand siderophore-carbacephalosporin conjugates are selective sideromycin antibiotics that target Acinetobacter baumannii” (2013)
In brackets after ≈: the same amount, converted by molar mass. Activity calls are given as the source filed them. The rule behind the calls is not given here.

What was measured:
Escherichia coli = assay: Antibacterial activity against Escherichia coli ATCC 25922 after 18 hrs by broth microdilution method; assay type: functional; details: ATCC 25922, 18 h
Method in brief: (§1)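 Broth microdilution MICs per CLSI guidelines, read by visual end point; each compound tested in triplicate.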

Klebsiella aerogenes = assay: Antibacterial activity against Enterobacter aerogenes ATCC 35029 after 18 hrs by broth microdilution method; assay type: functional; details: ATCC 35029, 18 h; method in brief: as §1
Staphylococcus aureus [1] = assay: Antibacterial activity against Staphylococcus aureus SG 511 after 18 hrs by broth microdilution method; assay type: functional; details: SG 511, 18 h; method in brief: as §1
Enterococcus faecium = assay: Antibacterial activity against Enterococcus faecium NCTC 7171 after 18 hrs by broth microdilution method; assay type: functional; details: NCTC 7171, 18 h; method in brief: as §1
Klebsiella pneumoniae = assay: Antibacterial activity against Klebsiella pneumoniae ATCC 700603 after 18 hrs by broth microdilution method; assay type: functional; details: ATCC 700603, 18 h; method in brief: as §1
Acinetobacter baumannii [2] = assay: Antibacterial activity against Acinetobacter baumannii ATCC 17961 after 18 hrs by broth microdilution method; assay type: functional; details: ATCC 17961, 18 h; method in brief: as §1
Pseudomonas aeruginosa = assay: Antibacterial activity against Pseudomonas aeruginosa ATCC 27853 after 18 hrs by broth microdilution method; assay type: functional; details: ATCC 27853, 18 h; method in brief: as §1
Staphylococcus aureus [3] = assay: Antibacterial activity against Staphylococcus aureus SG 511 in Fe(3)-deficient Mueller-Hinton no.2 broth media after 18 hrs by broth microdilution method; assay type: functional; details: SG 511, 18 h
Method in brief: (§2)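 CLSI broth microdilution in cation-adjusted Mueller–Hinton no. 2 broth. The iron-deficient broth contained 100 μM 2,2′-bipyridine and the iron-supplemented broth 100 μM FeCl₃. MIC was read by visual end point, each compound in triplicate.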

Staphylococcus aureus [4] = assay: Antibacterial activity against Staphylococcus aureus SG 511 in Fe(3)-supplemented Mueller-Hinton no.2 broth media after 18 hrs by broth microdilution method; assay type: functional; details: SG 511, 18 h; method in brief: as §2
Acinetobacter baumannii [5] = assay: Antibacterial activity against Acinetobacter baumannii ATCC 17961 in Fe(3)-deficient Mueller-Hinton no.2 broth media after 18 hrs by broth microdilution method; assay type: functional; details: ATCC 17961, 18 h; method in brief: as §2
Acinetobacter baumannii [6] = assay: Antibacterial activity against Acinetobacter baumannii ATCC 17961 in Fe(3)-supplemented Mueller-Hinton no.2 broth media after 18 hrs by broth microdilution method; assay type: functional; details: ATCC 17961, 18 h; method in brief: as §2
Staphylococcus aureus [7] = assay: Antibacterial activity against Staphylococcus aureus SG 511 in Fe(3)-supplemented Mueller-Hinton no.2 broth media assessed as diameter of growth inhibition zone after 18 to 24 hrs by agar diffusion assay; assay type: functional, organism-based
Method in brief: (§3)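 Modified Kirby–Bauer agar diffusion on Mueller–Hinton no. 2 agar, made iron-deficient with 100 μM 2,2′-bipyridine or iron-supplemented with 100 μM FeCl₃. Read-out was growth inhibition zone diameter (mm), averaged over three independent trials.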

Staphylococcus aureus [8] = assay: Antibacterial activity against Staphylococcus aureus SG 511 in Fe(3)-deficient Mueller-Hinton no.2 broth media assessed as diameter of growth inhibition zone after 18 to 24 hrs by agar diffusion assay; assay type: functional, organism-based; method in brief: as §3
Acinetobacter baumannii [9] = assay: Antibacterial activity against Acinetobacter baumannii ATCC 17961 in Fe(3)-supplemented Mueller-Hinton no.2 broth media assessed as diameter of growth inhibition zone after 18 to 24 hrs by agar diffusion assay; assay type: functional; method in brief: as §3
Acinetobacter baumannii [10] = assay: Antibacterial activity against Acinetobacter baumannii ATCC 17961 in Fe(3)-deficient Mueller-Hinton no.2 broth media assessed as diameter of growth inhibition zone after 18 to 24 hrs by agar diffusion assay; assay type: functional; method in brief: as §3
Staphylococcus aureus [11] = assay: Antibacterial activity against Staphylococcus aureus SG 511 at 0.5 mM after 18 to 24 hrs by agar diffusion assay in presence of Fe3-complex of N-[5-(3-{[4-(2,3-Dihydroxy-benzoylamino)-butyl]-[3-(2,3-dihydroxy-benzoylamino)-propyl]-carbamoyl}-propionylamino)-pentyl]-N-hydroxy-succinamic acid; assay type: functional, organism-based
Method in brief: (§4)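 Paper-strip competition on agar. LB cultures grown 18–24 h were suspended in 0.9% saline at […] (0.5 McFarland), then 0.1 mL was mixed into 34 mL MHII agar + 2,2′-bipyridine at 47 °C. Strips were soaked in 0.5 mM sideromycin or 2.0 mM siderophore (1:10 DMSO:MeOH). Plates ran 37 °C for 18–24 h and were photographed at 48 h.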

Staphylococcus aureus [12] = assay: Antibacterial activity against Staphylococcus aureus SG 511 at 0.5 mM after 18 to 24 hrs by agar diffusion assay in presence of N-[5-(3-{[4-(2,3-Dihydroxy-benzoylamino)-butyl]-[3-(2,3-dihydroxy-benzoylamino)-propyl]-carbamoyl}-propionylamino)-pentyl]-N-hydroxy-succinamic acid; assay type: functional, organism-based; method in brief: as §4
Acinetobacter baumannii [13] = assay: Antibacterial activity against Acinetobacter baumannii ATCC 17961 at 0.5 mM after 18 to 24 hrs by agar diffusion assay in presence of Fe3-complex of N-[5-(3-{[4-(2,3-Dihydroxy-benzoylamino)-butyl]-[3-(2,3-dihydroxy-benzoylamino)-propyl]-carbamoyl}-propionylamino)-pentyl]-N-hydroxy-succinamic acid; assay type: functional, organism-based; method in brief: as §4
Acinetobacter baumannii [14] = assay: Antibacterial activity against Acinetobacter baumannii ATCC 17961 at 0.5 mM after 18 to 24 hrs by agar diffusion assay in presence of N-[5-(3-{[4-(2,3-Dihydroxy-benzoylamino)-butyl]-[3-(2,3-dihydroxy-benzoylamino)-propyl]-carbamoyl}-propionylamino)-pentyl]-N-hydroxy-succinamic acid; assay type: functional, organism-based; method in brief: as §4

| MIC (Escherichia coli) | MIC (Klebsiella aerogenes) | MIC (Staphylococcus aureus [1]) | MIC (Enterococcus faecium) | MIC (Klebsiella pneumoniae) | MIC (Acinetobacter baumannii [2]) | MIC (Pseudomonas aeruginosa) | MIC (Staphylococcus aureus [3]) | MIC (Staphylococcus aureus [4]) | MIC (Acinetobacter baumannii [5]) | MIC (Acinetobacter baumannii [6]) | Compound | Activity (Staphylococcus aureus [7]) | Activity (Staphylococcus aureus [8]) | diameter of the inhibition zone (DIZ) (Acinetobacter baumannii [9]) | diameter of the inhibition zone (DIZ) (Acinetobacter baumannii [10]) | Activity (Staphylococcus aureus [11]) | Activity (Staphylococcus aureus [12]) | Activity (Acinetobacter baumannii [13]) | Activity (Acinetobacter baumannii [14]) |
| --- | --- | --- | --- | --- | --- | --- | --- | --- | --- | --- | --- | --- | --- | --- | --- | --- | --- | --- | --- |
| 2 µM (≈ 0.7 µg/mL) | > 128 µM | 1 µM (≈ 0.35 µg/mL) | 32 µM (≈ 11.2 µg/mL) | 128 µM (≈ 44.8 µg/mL) | > 128 µM | > 128 µM | – | – | – | – | N[C@@H](C(=O)N[C@@H]1C(=O)N2C(C(=O)O)=C(Cl)CC[C@H]12)c1ccccc1 [LORACARBEF ANHYDROUS] | – | – | – | – | – | – | – | – |
| 8 µM (≈ 8.4 µg/mL) | > 128 µM | 32 µM (≈ 33.6 µg/mL) | > 128 µM | > 128 µM | 0.125 µM (≈ 0.131 µg/mL) | > 128 µM | 32 µM (≈ 33.6 µg/mL) | 64 µM (≈ 67.2 µg/mL) | 0.0078 µM (≈ 0.00819 µg/mL) | 0.5 µM (≈ 0.525 µg/mL) | O=C(CCC(=O)N(CCCCNC(=O)c1cccc(O)c1O)CCCNC(=O)c1cccc(O)c1O)NCCCCCN(O)C(=O)CCC(=O)N[C@H](C(=O)N[C@@H]1C(=O)N2C(C(=O)O)=C(Cl)CC[C@H]12)c1ccccc1 | Active | Active | 16.2 mm | 20.6 mm | Active | Active | inactive | inactive |
| > 128 µM | > 128 µM | > 128 µM | > 128 µM | > 128 µM | > 128 µM | > 128 µM | – | – | – | – | O=C(CCC(=O)N(CCCCNC(=O)c1cccc(O)c1O)CCCNC(=O)c1cccc(O)c1O)NCCCCCN(O)C(=O)CCC(=O)N1CCN(c2cc3c(cc2F)c(=O)c(C(=O)O)cn3C2CC2)CC1 | – | – | – | – | – | – | – | – |
| > 128 µM | > 128 µM | > 128 µM | > 128 µM | > 128 µM | > 128 µM | > 128 µM | – | – | – | – | O=C(O)CCC(=O)N(O)CCCCCNC(=O)CCC(=O)N(CCCCNC(=O)c1cccc(O)c1O)CCCNC(=O)c1cccc(O)c1O | – | – | – | – | – | – | – | – |

| Compound | MIC (Escherichia coli) | MIC (Klebsiella aerogenes) | MIC (Staphylococcus aureus [1]) | MIC (Enterococcus faecium) | MIC (Klebsiella pneumoniae) | MIC (Acinetobacter baumannii [2]) | MIC (Pseudomonas aeruginosa) | MIC (Staphylococcus aureus [3]) | MIC (Staphylococcus aureus [4]) | MIC (Acinetobacter baumannii [5]) | MIC (Acinetobacter baumannii [6]) | Activity (Staphylococcus aureus [7]) | Activity (Staphylococcus aureus [8]) | diameter of the inhibition zone (DIZ) (Acinetobacter baumannii [9]) | diameter of the inhibition zone (DIZ) (Acinetobacter baumannii [10]) | Activity (Staphylococcus aureus [11]) | Activity (Staphylococcus aureus [12]) | Activity (Acinetobacter baumannii [13]) | Activity (Acinetobacter baumannii [14]) |
| --- | --- | --- | --- | --- | --- | --- | --- | --- | --- | --- | --- | --- | --- | --- | --- | --- | --- | --- | --- |
| O=C(O)c1cn(C2CC2)c2cc(N3CCNCC3)c(F)cc2c1=O [CIPROFLOXACIN] | < 0.015 µM | < 0.015 µM | 0.5 µM (≈ 0.166 µg/mL) | 8 µM (≈ 2.65 µg/mL) | 0.25 µM (≈ 0.0828 µg/mL) | 0.25 µM (≈ 0.0828 µg/mL) | 0.125 µM (≈ 0.0414 µg/mL) | – | – | – | – | – | – | – | – | – | – | – | – |
